Among the data in the array DNA melting data of Ke et al. (doi:10.1101/2024.01.08.574731) are folding enthalpy and Tm values, retold here.

The nature of series [1]: folding enthalpy; higher = less favourable; fluorescence melt of hairpins on a sequencing array, two-state fit. The note with it: sodium 0.088 M. Summed up:
(§1)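 Library hairpins on a sequenced MiSeq flow cell carried annealed Cy3 and quencher oligos, and their Cy3 fluorescence was imaged in 50 mM Na-HEPES pH 8.0 with 25 mM NaCl, in 2.5 °C steps up to 60 °C. Signals were normalised to Cy3 before quenching and to control constructs. Melting temperature and folding enthalpy were obtained from bootstrapped two-state fits, combined by inverse-variance weighting across four replicates, and the fitted temperatures were then raised by 9.35 °C to match UV melts.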

The nature of series [2]: melting temperature; fluorescence melt of hairpins on a sequencing array, two-state fit, raised by 9.35 °C to match UV melts. The conditions noted are these: sodium 0.088 M. Summed up: as §1

Take GAGCGGCGAAAGCCCTC (((.(((....)))))): the folding enthalpy in series [1] is -16.1 kcal/mol. Moreover, the Tm in series [2] was found to be 53 °C.
As for GAGCTACCGAAAGGTCTC (((..(((....)))))), the folding enthalpy in series [1] is -13.5 kcal/mol. In addition, the Tm in series [2] is 27.6 °C.
The like results for GAGCTAGGAAACTAACTC (((.(((....))).))) were, in that order, -19.9 kcal/mol and 30.4 °C.
The like results for GAGCTAGGAAACTAGCCC (.(((((....))))).) were, in that order, -12.9 kcal/mol and 40.4 °C.
The like results for GAGCTAGGAAACTAGTTC ((.((((....)))).)) were, in that order, -26.8 kcal/mol and 37.2 °C.
In the case of GAGCTCCGAAAGGATCTC (((.(((....))).))), the folding enthalpy in series [1] was -25 kcal/mol. The Tm in series [2] was 46.4 °C.
The corresponding values for GAGCTGCGAAAGCACTC (((.(((....)))))) are -20.4 kcal/mol and 46.2 °C.
The corresponding values for GAGCTGGGAAACCGGCTC ((((.((....)).)))) are -38.5 kcal/mol and 59.2 °C.
The like results for GAGGAACGAAAGTTACTC (((.(((....))).))) were, in that order, -39.3 kcal/mol and 54.5 °C.
Regarding GAGGAACGAAAGTTGCTC (((.(((....))).))), the folding enthalpy in series [1] was -47.7 kcal/mol. In addition, the Tm in series [2] was found to be 53.9 °C.
The like results for GAGGAAGAAATTCCTC ((((((....)))))) were, in that order, -25 kcal/mol and 47.7 °C.
For the sequence GAGGAAGGAAACCTCCTC (((((.(....).))))), in series [1], the folding enthalpy is -25.9 kcal/mol. Moreover, in series [2], the Tm stood at 36.6 °C.
The like results for GAGGACGAAAGTCCCCTC ((((((....)))..))) were, in that order, -10.3 kcal/mol and 42.7 °C.
GAGGACGAAAGTCCCTC ((((((....))).))): the folding enthalpy in series [1] was -11.3 kcal/mol. Further, in series [2], the Tm came to 51.2 °C.
On to GAGGACGAAAGTCGACTC ((((((....)))..))), for which the folding enthalpy in series [1] is -14.9 kcal/mol. Besides, the Tm in series [2] was determined as 40.6 °C.
Consider GAGGACGAAAGTCGCTC ((((((....))).))), for which, in series [1], the folding enthalpy is -17.8 kcal/mol. Also, in series [2], the Tm was determined as 46 °C.
In the case of GAGGACGAAAGTCTACTC ((((((....)))..))), the folding enthalpy in series [1] was -12 kcal/mol. Moreover, the Tm in series [2] was 36.8 °C.
The like results for GAGGACGAAAGTCTCCTC ((((((....)))..))) were, in that order, -14.9 kcal/mol and 36.3 °C.
Take GAGGAGACGAAAGTCCTC (((..(((....)))))): the folding enthalpy in series [1] is -15.5 kcal/mol. Also, the Tm in series [2] was 40.8 °C.
The corresponding values for GAGGAGCGAAAGCTACTC (((.(((....))).))) are -31.4 kcal/mol and 64.8 °C.
The like results for GAGGAGGCGAAAGCCCTC (((..(((....)))))) were, in that order, -14.1 kcal/mol and 44.1 °C.
GAGGATGGAAACATCCCC (.(((((....))))).): the folding enthalpy in series [1] was -11.5 kcal/mol. The Tm in series [2] came out at 42.8 °C.
The corresponding values for GAGGCACGAAAGTGTCTC (((.(((....))).))) are -29 kcal/mol and 64.5 °C.
In the case of GAGGCCGAAAGGCCACTC ((((((....)))..))), the folding enthalpy in series [1] was -10.2 kcal/mol. Also, the Tm in series [2] was found to be 60.4 °C.
The corresponding values for GAGGCCGAAAGGCGACTC ((((((....)))..))) are -12.7 kcal/mol and 44.7 °C.
The like results for GAGGGACGAAAGTCACTC (((.(((....))).))) were, in that order, -31.2 kcal/mol and 65.6 °C.
Take GAGGGAGGAAACCCCCTC (((((.(....).))))): the folding enthalpy in series [1] was -28.5 kcal/mol. Moreover, in series [2], the Tm turned out to be 46.3 °C.
In the case of GAGGGCGAAAGCCAACTC ((((((....)))..))), in series [1], the folding enthalpy is -13 kcal/mol. In series [2], the Tm turned out to be 41.7 °C.
On to GAGGGCGAAAGCCGACTC ((((((....)))..))), for which, in series [1], the folding enthalpy was -13 kcal/mol. Moreover, the Tm in series [2] stood at 44.6 °C.
The corresponding values for GAGGGCGAAAGCCGCTC ((((((....))).))) are -13 kcal/mol and 54.5 °C.
In the case of GAGGGGCGAAAGCCTCTC (((.(((....))).))), the folding enthalpy in series [1] is -23.3 kcal/mol. The Tm in series [2] is 58 °C.
The like results for GAGGGGGCGAAAGCCCTC (((..(((....)))))) were, in that order, -7.85 kcal/mol and 40.6 °C.
The corresponding values for GAGGGTGCGAAAGCACTC (((..(((....)))))) are -8.61 kcal/mol and 41.1 °C.
Consider GAGGTAGCGAAAGCTCTC (((..(((....)))))), for which, in series [1], the folding enthalpy was -13.6 kcal/mol. For the same sequence, the Tm in series [2] came out at 38 °C.
The corresponding values for GAGGTAGGAAACTACTTC ((.((((....)))).)) are -30.1 kcal/mol and 32.5 °C.
The corresponding values for GAGGTCACGAAAGTGCTC (((..(((....)))))) are -13.4 kcal/mol and 30.7 °C.
Regarding GAGGTCGGAAACGGCCTC ((((.((....)).)))), the folding enthalpy in series [1] is -41.8 kcal/mol. Also, the Tm in series [2] is 62.3 °C.
The like results for GAGGTGCGAAAGCATCTC (((.(((....))).))) were, in that order, -34 kcal/mol and 59.3 °C.
In the case of GAGGTGGAAACACCTC ((((((....)))))), the folding enthalpy in series [1] is -33.3 kcal/mol. Besides, the Tm in series [2] stood at 63.4 °C.
The corresponding values for GAGGTGGGAAACCGCTTC ((.(.((....)).).)) are -19.1 kcal/mol and 50 °C.
The like results for GAGGTTGGAAACAACCCC (.(((((....))))).) were, in that order, -13.2 kcal/mol and 40.5 °C.
The corresponding values for GAGGTTGGAAACGACTTC ((.((.(....).)).)) are -24.9 kcal/mol and 35.2 °C.
For the sequence GAGTAACGAAAGTTGCTC (((.(((....))).))), the folding enthalpy in series [1] was -52 kcal/mol. Besides, the Tm in series [2] stood at 53.2 °C.
Consider GAGTAAGCGAAAGCTCTC (((..(((....)))))), for which the folding enthalpy in series [1] is -13.4 kcal/mol. For the same sequence, the Tm in series [2] was determined as 35.7 °C.
As for GAGTACCGAAAGGTGCTC (((.(((....))).))), the folding enthalpy in series [1] is -36.6 kcal/mol. Moreover, in series [2], the Tm was 60.6 °C.
Regarding GAGTACCGAAAGGTTCTC (((.(((....))).))), in series [1], the folding enthalpy is -30.7 kcal/mol. Besides, the Tm in series [2] turned out to be 47.9 °C.
In the case of GAGTACGAAAGTACGCTC ((((((....)))..))), the folding enthalpy in series [1] was -16.3 kcal/mol. The Tm in series [2] came out at 53.9 °C.
Turning to GAGTACGAAAGTAGGCTC ((((((....)))..))), in series [1], the folding enthalpy was -19.6 kcal/mol. Further, in series [2], the Tm came to 36.1 °C.
As to GAGTAGGGAAACCCACTC ((((.((....)).)))), the folding enthalpy in series [1] is -32 kcal/mol. In series [2], the Tm is 39.6 °C.
The like results for GAGTATGGAAACACACTC ((((.((....)).)))) were, in that order, -24.9 kcal/mol and 31.7 °C.
With GAGTATGGAAACATATTC ((.((((....)))).)), the folding enthalpy in series [1] is -21.2 kcal/mol. In addition, the Tm in series [2] was 30.8 °C.
For the sequence GAGTCACCGAAAGGTCTC (((..(((....)))))), in series [1], the folding enthalpy is -12.6 kcal/mol. Besides, the Tm in series [2] is 28.1 °C.
Take GAGTCACGAAAGTGCTC (((.(((....)))))): the folding enthalpy in series [1] is -23.8 kcal/mol. Further, in series [2], the Tm was found to be 48.6 °C.
Regarding GAGTCAGGAAACTAACTC ((((.((....)).)))), the folding enthalpy in series [1] was -12.4 kcal/mol. Also, in series [2], the Tm was 25.4 °C.
The corresponding values for GAGTCCCCGAAAGGGCTC (((..(((....)))))) are -19.2 kcal/mol and 44.4 °C.
For the sequence GAGTCCGAAAGGATCTC ((((((....))).))), the folding enthalpy in series [1] is -31 kcal/mol. The Tm in series [2] was determined as 50 °C.
The corresponding values for GAGTCCGGAAACGAACTC ((((.((....)).)))) are -34.6 kcal/mol and 41.7 °C.
The corresponding values for GAGTCGGAAACGACTC ((((((....)))))) are -37.5 kcal/mol and 65.9 °C.
With GAGTCTACGAAAGTACTC (((..(((....)))))), in series [1], the folding enthalpy was -15 kcal/mol. In addition, the Tm in series [2] was 27.2 °C.
With GAGTCTGGAAACAGACCC (.(((((....))))).), the folding enthalpy in series [1] is -14.2 kcal/mol. The Tm in series [2] was found to be 38 °C.
With GAGTCTGGAAACAGACTC (((((((....))))))), the folding enthalpy in series [1] is -39.9 kcal/mol. In addition, in series [2], the Tm worked out at 65.3 °C.
With GAGTGACGAAAGTCGCTC (((.(((....))).))), the folding enthalpy in series [1] is -38.9 kcal/mol. The Tm in series [2] came out at 64.8 °C.
As for GAGTGAGGAAACTCACCC (.(((((....))))).), the folding enthalpy in series [1] was -13.9 kcal/mol. Also, the Tm in series [2] came to 39.4 °C.
On to GAGTGAGGAAACTCGCTC (((.(((....))).))), for which the folding enthalpy in series [1] is -49.6 kcal/mol. In addition, in series [2], the Tm was 50.6 °C.
Regarding GAGTGAGGAAACTCGTTC ((..(((....)))..)), the folding enthalpy in series [1] was -11.8 kcal/mol. Also, the Tm in series [2] was determined as 27.6 °C.
The corresponding values for GAGTGCACGAAAGTGCTC (((..(((....)))))) are -7.52 kcal/mol and 37.4 °C.
The corresponding values for GAGTGCCGAAAGGCCCTC (((.(((....))).))) are -18.3 kcal/mol and 51.3 °C.
As for GAGTGCCGAAAGGCTCTC (((.(((....))).))), the folding enthalpy in series [1] was -25.6 kcal/mol. In addition, the Tm in series [2] was 56.4 °C.
The corresponding values for GAGTGCGAAAGCAATCTC ((((((....)))..))) are -21.4 kcal/mol and 53.7 °C.
The corresponding values for GAGTGCGAAAGCACACTC ((((((....)))..))) are -12.6 kcal/mol and 58.6 °C.
The corresponding values for GAGTGCGAAAGCACCCTC ((((((....)))..))) are -10.4 kcal/mol and 45.1 °C.
For GAGTGCGAAAGCAGACTC ((((((....)))..))), the folding enthalpy in series [1] is -18.2 kcal/mol. The Tm in series [2] was determined as 44.4 °C.
The corresponding values for GAGTGCGAAAGCAGCCTC ((((((....)))..))) are -13.2 kcal/mol and 34.5 °C.
